Screening data deposited in PubChem BioAssay by several laboratories.
Rpn11 block: inhibitors of human proteasome Rpn11. O00487. human 26S proteasome, Ub4-pepOG fluorescence polarization; 20S core pre-blocked with epoxomicin. inhibition, % at 20 µM. 360,000 tested, 0.59% active. AID 588493;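 active means inhibition at 20 µM, scaled to each plate's controls, above about 33%, limit read from the data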
Target sequence (O00487 whole entry, looked up): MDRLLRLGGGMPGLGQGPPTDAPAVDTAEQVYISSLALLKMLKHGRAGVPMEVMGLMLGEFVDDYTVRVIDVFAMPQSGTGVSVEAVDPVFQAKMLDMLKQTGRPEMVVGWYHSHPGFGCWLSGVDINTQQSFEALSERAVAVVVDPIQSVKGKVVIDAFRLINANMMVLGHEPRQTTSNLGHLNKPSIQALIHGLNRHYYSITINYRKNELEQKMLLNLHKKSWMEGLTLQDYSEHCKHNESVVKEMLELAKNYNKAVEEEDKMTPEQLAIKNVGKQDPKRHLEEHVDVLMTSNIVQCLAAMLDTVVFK
Neddyl block: inhibitors of human cullin neddylation; P61081+Q13564; TR-FRET cullin neddylation, biochemical; inhibition, % at 25 µM; 360,000 tested, 0.58% active; AID 651699; in the data active means inhibition above about 36%
Rin1 Abl inh: human Rin1-Abl interaction inhibition. TR-FRET Rin1/Abl binding, biochemical. 360,000 tested, 0.4% active. inhibition, % at 7.35 µM; in the data active means inhibition above about 5%, passing the limit was not always enough
CSN deneddyl inh: CSN deneddylation inhibition. Q92905. Purified CSN, SCF-Nedd8-OG deneddylation, fluorescence polarization. inhibition, % at 12.5 µM. 360,000 tested, 0.38% active. AID 651999;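 active means pattern-corrected inhibition above about 35%, with an unprinted fluorescence ratio check between 0.5 and 1.5, limit read from the data, passing the limit was not always enough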;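 further: 0% = enzyme with substrate and 100% = substrate without enzyme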
Target sequence (Q92905 whole entry, looked up, one chain of several): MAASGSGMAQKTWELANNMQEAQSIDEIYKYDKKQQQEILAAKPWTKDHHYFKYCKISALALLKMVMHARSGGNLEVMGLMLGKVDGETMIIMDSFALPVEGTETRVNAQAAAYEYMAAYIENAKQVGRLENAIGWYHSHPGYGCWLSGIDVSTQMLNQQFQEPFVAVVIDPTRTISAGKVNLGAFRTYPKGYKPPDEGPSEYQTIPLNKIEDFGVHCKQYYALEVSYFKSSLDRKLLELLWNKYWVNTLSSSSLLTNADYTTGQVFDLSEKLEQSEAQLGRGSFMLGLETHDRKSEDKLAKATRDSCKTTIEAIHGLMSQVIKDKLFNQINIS
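Test system: Human Csn5 produced in HEK293T cells | Compound: 12.5 µM single point | Times: 90 min, room temperature | Signal: Fluorescence polarization readout | Read-out basis: % inhibition of substrate cleavage by Csn5 | Controls: no-enzyme wells high, enzyme-with-substrate wells low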
HNF4A DNA FP: change in binding of human HNF4 alpha to DNA. P41235. HNF4a-FITC DNA binding, fluorescence polarization, 1 h. activity change, % at 10 µM. 360,000 tested, 0.3% active; in the data active means activity change above about 30%, passing the limit was not always enough
TPT1 inhibitor: inhibitors of Candida albicans tRNA 2'-phosphotransferase TPT1 | recombinant caTPT1, FP RNA substrate dephosphorylation | inhibition, % at 5 µM | 300,000 tested, 0.81% active | AID 1962;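 active means inhibition above the mean of all tested compounds plus 3 SD, set per screening campaign, cut at about 24% in these data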;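 further: plate controls were DMSO alone for no effect and ferristatin control at 100 nM for full effect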
Active calls of the source: *; . = not tested or not shown. This is a sample that favours compounds with a hit; in the whole collection about 2.4% have one here.

SMILES	Rpn11 block	Neddyl block	Rin1 Abl inh	CSN deneddyl inh	HNF4A DNA FP	TPT1 inhibitor
COc1ccc(OC)c(-c2cc(C(=O)N/N=C/c3ccc(F)cc3)c3ccccc3n2)c1	3.0	38.9*	-1.5	-2.9	4.3	-4.0
O=C1OC(/C=C/c2ccccc2)=NC/1=C\c1cccnc1	3.1	0.5	-3.4	5.8	-2.0	-2.6
O=C1NC[C@@H](Cc2cccc3ccccc23)N(CCc2cccc(F)c2)C1=O	.	-6.4	.	54.4*	4.3	.
Cc1c(N2C(=O)c3cccc4cccc(c34)C2=O)c(=O)n(-c2ccccc2)n1C	3.6	-24.4	-2.7	-4.8	-2.7	-4.1
O=C(CCNC(=O)c1ccc([N+](=O)[O-])cc1)Nc1ccc(N2CCOCC2)cc1N1CCOCC1	2.4	-33.6	-3.2	2.4	0.1	1.6
Cc1cccc(-n2nc3c(c2NC(=O)c2ccco2)CSC3)c1C	27.7	-6.9	-1.1	36.4*	-19.7	2.6
CCCCN(C)C(=O)c1cc2cc3ccc(OC)cc3nc2s1	-9.9	42.5*	-6.6	1.3	1.8	0.5
O=C(c1cc2nc(-c3ccco3)cc(C(F)(F)F)n2n1)N1CCCCCC1	10.5	55.7*	-5.5	3.3	1.6	-2.1
COc1cc2oc(=O)cc(CN3CCOCC3)c2cc1Cl	5.8	8.0	-3.0	118.2*	0.7	.
CCOc1ccc(C(=O)Nc2cc(NC(=O)c3ccc(OCC)c(Cl)c3)cc(C(=O)O)c2)cc1Cl	3.4	15.5	-0.8	48.8*	-0.1	.
O=S(=O)([N-]c1nc2ccccc2nc1-n1cc[n+](Cc2ccccc2)c1)c1ccc(Cl)cc1	0.3	13.7	0.9	0.5	0.7	-1.8
Cc1nn(-c2ccccc2)c(C)c1/C=N/NC(=O)c1ccccc1O	-2.6	33.5	0.6	2.7	0.9	.
C=CCOc1ccc2c(CC)cc(=O)oc2c1C	2.6	41.8*	-0.2	-1.2	-0.2	-2.6
Nc1ccc2nc(-c3ccccn3)[nH]c2c1	14.4	26.6	3.0	1.0	0.8	-4.0
O=C(/C=C/c1cn(-c2ccccc2)nc1-c1cccc(Cl)c1)N1CCN(c2ccccn2)CC1	2.7	27.7	-1.0	153.4*	1.7	-4.0
O=C(CSc1ccc(-c2ccccn2)nn1)Nc1cccc(F)c1	6.8	-9.8	-4.6	1.2	1.0	-3.1
OCC(Cc1ccccc1)Nc1c2ccccc2nc2ccccc12 (configuration not stated)	-19.9	43.5*	-8.8	-12.3	-10.5	-7.5
COc1ccc(CC(=O)N2CCN(c3ccc(C4=NNC(=O)CC4C)cc3)CC2)cc1 (configuration not stated)	1.5	45.8*	-7.3	6.8	4.5	-2.9
Cc1cccc(-n2cnc3c(sc4nc(N5CCOCC5)c5c(c43)CCCC5)c2=O)c1	6.6	-77.8	0.4	-1.8	-1.3	-1.1
C#CCOCCOCCOCCNc1nc(N2CCN(C(=O)CCCCCCCCCCNC(=O)[C@@H](CCSC)n3cc(CCO)nn3)CC2)nc(N2CCN(C(=O)CCCCCCCCCCNC(=O)[C@H](CCCN=C(N)N)n3cc(C[C@@H](C)CC)nn3)CC2)n1	117.5*	-4.5	26.6*	130.7*	256.7	-2.0
O=c1[nH]c(/C=C\c2cccc(O)c2)nc(O)c1[N+](=O)[O-]	-11.8	-1.1	-1.9	4.7	-2.0	-0.8
CCOc1ccc(OCCC(=O)Nc2ccc(F)cc2C)cc1	-1.5	-1.5	-2.0	-5.2	-1.7	-1.0
CCc1ncn(CCc2ccccc2OC)c1C(C)C	.	-1.3	.	0.2	4.4	.
COc1cc(/C=C/C(=O)NCc2nc3ccccc3[nH]2)cc(OC)c1OC	-2.8	35.1	-8.2	0.1	-2.0	-0.6
CCOc1ccc(-c2cc(C(=O)N/N=C/c3cccnc3)c3ccccc3n2)cc1	5.9	53.0*	0.1	0.3	1.9	-1.8
SMILES	Rpn11 block	Neddyl block	Rin1 Abl inh	CSN deneddyl inh	HNF4A DNA FP	TPT1 inhibitor
COC(=O)N/N=C(\CCC(=O)O)c1cccs1	0.7	0.6	-4.0	89.7*	4.5	0.3
CC(C)(C)n1nnnc1C(C1CC1)N1CCN(C/C=C/c2ccccc2)CC1 (configuration not stated)	7.3	1.7	1.5	51.2*	1.9	.
COCCCn1c(=N)c(C(N)=S)cc2c(=O)n3cccc(C)c3nc21	12.2	.	-2.6	-2.2	-4.6	7.6
CC(C)(C)OC(=O)NCc1ccc(CNC(=O)c2[nH]cnc2C(=O)NC2CCN(C(=O)OC(C)(C)C)CC2)cc1	8.7	-4.5	3.4	0.0	-1.6	.
Cc1ccc(C(=O)Nc2cccc(-c3cn4ccccc4n3)c2)cc1	0.3	9.9	4.4	35.2*	-1.1	-1.0
CCN1C(=O)CC(NC2CCN(C(=O)c3ccc(F)cc3)CC2)C1=O (configuration not stated)	-1.2	-0.5	3.6	0.7	2.0	-0.5
O=C1SC(SCc2ccccc2)=N/C1=C\c1ccco1	6.5	1.4	-2.0	15.8	-4.5	2.5
O=c1[nH]c2ccc(N=Cc3c(O)ccc4cc(Br)ccc34)cc2[nH]1	22.7	-46.9	-6.4	42.4*	16.6	.
CCc1ccccc1NC(=O)c1cccc(NC(=O)/C=C/c2ccco2)c1	-0.6	-9.2	0.9	12.4	-1.2	1.4
CC(Oc1ccc2ccc(=O)oc2c1)C(=O)N1CCOCC1 (configuration not stated)	0.5	53.0*	-3.0	-4.7	11.9	-0.7
C#CCOCCOCCOCCNc1nc(N2CCN(C(=O)CCCCCCCCCCNC(=O)Cn3cc(CCCCCN)nn3)CC2)nc(N2CCN(C(=O)CCCCCCCCCCNC(=O)[C@@H]([C@H](C)O)n3cc(C)nn3)CC2)n1	-3.8	-23.2	11.3*	5.9	0.4	-0.8
Cc1ccc(Sc2ccc(N)cn2)cc1	5.2	2.3	-0.4	44.7*	4.6	0.5
N#Cc1c(N)n(-c2ccccc2N)c2nc3ccccc3nc12	12.0	11.8	-0.9	6.5	4.0	6.7
COc1ccc2[nH]c(C(=O)O)c(NS(=O)(=O)c3ccc(F)cc3)c2c1	0.7	20.5	2.5	-3.7	2.1	-2.2
Nc1nc(-c2ccc(S(=O)(=O)N3CCCCC3)cc2)cs1	0.6	44.5*	0.2	1.3	2.2	.
COc1cc2c(cc1OC)C(CSc1ccccc1C(=O)O)=NC(C)(C)C2	0.5	40.9*	2.4	5.7	2.7	-1.3
O=C(O)c1ccc(C(=O)Nc2cccc3ccccc23)c(C(=O)O)c1	8.1	-9.2	-2.0	5.8	-3.6	.
CCOc1ccc(Nc2nc3ccccc3n3nnnc23)cc1	-3.3	40.2*	-4.0	0.2	3.2	12.6
O=C(N1CCCCC1)C1(c2ccccc2)CCCCC1	-1.1	6.5	-1.4	37.3*	-1.2	-1.8
CNS(=O)(=O)c1ccc(NC(=O)c2cnn3c(C(F)F)cc(-c4ccccc4)nc23)cc1	-1.7	5.7	7.7	71.8*	-10.7	-4.1
O=C(NCc1cccc(Cl)c1)c1ccc(N2CC3CC(C2)c2cccc(=O)n2C3)c(NC(=O)c2cccnc2)c1 (configuration not stated)	-4.4	2.0	-0.9	4.0	-1.2	-0.3
O=C(/C=C/c1ccc(NC(=O)c2ccccc2-c2ccccc2C(=O)O)cc1)c1ccccc1	.	21.6	-1.3	50.5*	30.7	20.2
CCCNC(=O)CN1CCN(c2cc3ccccc3c(Cl)n2)CC1	-0.6	-14.6	2.2	100.3*	-4.9	1.3
CC(C)CC1=C/C(=C/c2ccc(-c3ccccc3)o2)C(=O)O1	53.2*	36.3	1.4	38.0*	-16.9	8.0
CN(C(=S)NC(=O)c1ccccc1)C1CCCCC1	-9.2	9.2	0.3	46.2*	0.3	0.2
